# Source: ChEMBL document CHEMBL4308828, “Fragment Based Optimization of Metabotropic Glutamate Receptor 2 (mGluR2) Positive Allosteric Modulators in the Absence of Structural Information” (J Med Chem, 2018)
# pEC50, pIC50: −log10 of the molar value.
# Columns and labels:
# [1] = biological target: Metabotropic glutamate receptor 2 (Homo sapiens, UniProt Q14416); assay: Positive allosteric modulation of human mGluR2 expressed in human Chem1 cells assessed as increase in glutamate-induced intracellular calcium influx preincubated for 30 mins followed by glutamate addition by calcium-5 dye based fluorometric assay; assay type: functional, cell-based
# Chain of Metabotropic glutamate receptor 2 (Q14416 whole entry): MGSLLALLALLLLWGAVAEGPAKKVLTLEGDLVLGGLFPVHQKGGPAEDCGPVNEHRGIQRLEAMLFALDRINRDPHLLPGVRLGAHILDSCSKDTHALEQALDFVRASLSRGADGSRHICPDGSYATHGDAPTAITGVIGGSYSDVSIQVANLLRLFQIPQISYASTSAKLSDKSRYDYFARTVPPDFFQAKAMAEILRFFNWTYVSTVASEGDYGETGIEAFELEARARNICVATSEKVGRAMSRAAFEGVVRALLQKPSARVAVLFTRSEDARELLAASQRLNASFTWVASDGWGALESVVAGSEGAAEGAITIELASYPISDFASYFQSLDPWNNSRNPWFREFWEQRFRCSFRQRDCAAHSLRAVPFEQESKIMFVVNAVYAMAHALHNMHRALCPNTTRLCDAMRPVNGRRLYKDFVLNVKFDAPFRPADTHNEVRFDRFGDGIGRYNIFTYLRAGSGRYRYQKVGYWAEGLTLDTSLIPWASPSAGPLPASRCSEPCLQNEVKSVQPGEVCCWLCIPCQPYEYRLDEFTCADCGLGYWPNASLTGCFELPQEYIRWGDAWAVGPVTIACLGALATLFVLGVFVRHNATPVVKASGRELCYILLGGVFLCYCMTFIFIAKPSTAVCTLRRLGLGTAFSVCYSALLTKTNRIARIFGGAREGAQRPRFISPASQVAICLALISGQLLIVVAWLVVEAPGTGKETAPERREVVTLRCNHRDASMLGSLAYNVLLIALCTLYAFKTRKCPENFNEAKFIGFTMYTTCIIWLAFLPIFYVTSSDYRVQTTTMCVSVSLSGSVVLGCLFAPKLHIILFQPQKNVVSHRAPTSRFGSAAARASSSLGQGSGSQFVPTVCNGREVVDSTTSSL
# In short: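 Chem-1 cells stably expressing human mGlu2, 30000 cells/well, overnight at 37 °C. Loaded with Calcium 5 dye (30 min, 37 °C) in buffer with GPT/pyruvate, washed, then compound or vehicle 30 min at 37 °C. Glutamate at EC5-EC20 added after 20 s baseline; fluorescence 485/525 nm read 40 s. ΔF/F from multiple wells; sigmoid fits give EC50, three independent experiments. Final DMSO 1%.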
# [2] = Intrinsic clearance in human liver microsomes at 2.5 uM; assay type: ADME, Microsome
# In short: (§1)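 Liver microsomes (0.5 mg/mL) of human, Wistar rat or NMRI mouse; compound 2.5 μM initial, incubated for various times. Intrinsic clearance (mL/min·g liver) taken as rate of compound consumption under first-order conditions, Clint = Vmax/KM or V/S when S ≪ KM.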
# [3] = Intrinsic clearance in Wistar rat liver microsomes at 2.5 uM; assay type: ADME, Microsome; in short: as §1
# [4] = Intrinsic clearance in NMRI mouse liver microsomes at 2.5 uM; assay type: ADME, Microsome; in short: as §1
# [5] = Lipophilicity, log D of the compound at pH 7.4; assay type: physicochemical; conditions: buffer
# [6] = Kinetic aqueous solubility of the compound in pH 7.4 solution; assay type: physicochemical; conditions: aqueous pH 7.4 solution, read-out: Kinetic_solubility
# [7] = Protein binding in mouse plasma; assay type: ADME, cell-free; conditions: read-out: PPB (converted)
# [8] = Protein binding in rat plasma; assay type: ADME, cell-free; conditions: read-out: PPB (converted)
# Cytochrome P450 1A2 = biological target: T1, Cytochrome P450 1A2 (Homo sapiens, UniProt P05177); assay: Inhibition of CYP1A2 (unknown origin); assay type: ADME
# T1 sequence (P05177 whole entry): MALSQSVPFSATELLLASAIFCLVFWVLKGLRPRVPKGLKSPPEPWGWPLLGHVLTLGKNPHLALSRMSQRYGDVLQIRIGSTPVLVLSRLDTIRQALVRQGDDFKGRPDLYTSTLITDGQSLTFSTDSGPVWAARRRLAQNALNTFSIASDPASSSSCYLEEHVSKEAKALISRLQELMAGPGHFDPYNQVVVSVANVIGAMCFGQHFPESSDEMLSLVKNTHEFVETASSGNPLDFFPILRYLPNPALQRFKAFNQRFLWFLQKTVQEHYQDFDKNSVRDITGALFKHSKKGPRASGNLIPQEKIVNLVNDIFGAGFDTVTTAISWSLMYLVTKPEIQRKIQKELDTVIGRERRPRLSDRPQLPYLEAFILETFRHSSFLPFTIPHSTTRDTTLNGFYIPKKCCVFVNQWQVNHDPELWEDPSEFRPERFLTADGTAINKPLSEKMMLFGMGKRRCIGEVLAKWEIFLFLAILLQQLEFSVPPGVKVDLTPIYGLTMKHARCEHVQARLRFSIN
# Cytochrome P450 2D6 = Cytochrome P450 2D6 (Homo sapiens, UniProt P10635); assay: Inhibition of CYP2D6 (unknown origin); assay type: ADME
# Chain of Cytochrome P450 2D6 (P10635 whole entry): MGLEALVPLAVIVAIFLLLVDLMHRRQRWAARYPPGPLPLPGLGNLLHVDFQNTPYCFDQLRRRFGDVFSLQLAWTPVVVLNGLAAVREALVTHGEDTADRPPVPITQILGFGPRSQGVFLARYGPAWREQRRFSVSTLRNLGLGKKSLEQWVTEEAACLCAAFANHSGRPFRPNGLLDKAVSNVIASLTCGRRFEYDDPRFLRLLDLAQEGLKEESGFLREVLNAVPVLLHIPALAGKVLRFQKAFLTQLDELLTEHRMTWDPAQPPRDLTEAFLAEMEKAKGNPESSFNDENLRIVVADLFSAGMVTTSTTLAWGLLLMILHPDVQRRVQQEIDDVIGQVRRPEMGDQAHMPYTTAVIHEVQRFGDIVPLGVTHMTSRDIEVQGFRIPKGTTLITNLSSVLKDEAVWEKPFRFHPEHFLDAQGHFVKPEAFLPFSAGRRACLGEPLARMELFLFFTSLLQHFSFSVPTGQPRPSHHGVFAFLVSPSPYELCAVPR
# Cytochrome P450 2C9 = Cytochrome P450 2C9 (Homo sapiens, UniProt P11712); assay: Inhibition of CYP2C9 (unknown origin); assay type: ADME
# Chain of Cytochrome P450 2C9 (P11712 whole entry): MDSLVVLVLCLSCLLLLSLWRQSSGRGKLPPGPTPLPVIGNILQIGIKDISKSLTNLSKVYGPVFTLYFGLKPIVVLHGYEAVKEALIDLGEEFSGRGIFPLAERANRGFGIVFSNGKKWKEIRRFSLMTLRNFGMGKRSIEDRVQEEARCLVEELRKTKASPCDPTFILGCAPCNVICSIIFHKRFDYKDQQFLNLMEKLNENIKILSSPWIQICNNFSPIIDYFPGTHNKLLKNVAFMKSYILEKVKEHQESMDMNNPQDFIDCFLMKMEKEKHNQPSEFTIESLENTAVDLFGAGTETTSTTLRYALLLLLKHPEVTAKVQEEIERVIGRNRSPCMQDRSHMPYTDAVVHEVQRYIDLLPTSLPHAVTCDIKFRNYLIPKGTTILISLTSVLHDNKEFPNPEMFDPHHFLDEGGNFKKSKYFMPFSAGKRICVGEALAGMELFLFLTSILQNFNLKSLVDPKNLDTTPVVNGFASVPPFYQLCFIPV
# Cytochrome P450 3A4 = Cytochrome P450 3A4 (Homo sapiens, UniProt P08684); assay: Inhibition of CYP3A4 (unknown origin); assay type: ADME
# Chain of Cytochrome P450 3A4 (P08684 whole entry): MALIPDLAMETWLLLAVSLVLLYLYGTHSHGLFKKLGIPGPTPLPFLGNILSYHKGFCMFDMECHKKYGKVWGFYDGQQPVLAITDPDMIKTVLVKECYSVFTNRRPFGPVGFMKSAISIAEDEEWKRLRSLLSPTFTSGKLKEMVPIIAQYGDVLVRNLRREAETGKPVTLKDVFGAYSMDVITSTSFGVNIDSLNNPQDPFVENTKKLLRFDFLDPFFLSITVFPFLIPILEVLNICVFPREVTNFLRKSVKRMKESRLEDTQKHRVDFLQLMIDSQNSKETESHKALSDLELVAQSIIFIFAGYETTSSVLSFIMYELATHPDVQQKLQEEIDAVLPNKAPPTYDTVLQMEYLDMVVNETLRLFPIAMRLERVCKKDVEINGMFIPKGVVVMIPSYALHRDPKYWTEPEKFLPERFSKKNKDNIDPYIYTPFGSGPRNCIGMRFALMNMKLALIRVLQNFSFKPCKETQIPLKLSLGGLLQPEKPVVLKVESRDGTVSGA
# [9] = biological target: T2, Nuclear receptor subfamily 1 group I member 2 (Homo sapiens, UniProt O75469); assay: Activation of PXR (unknown origin) assessed as CYP induction; assay type: ADME
# T2 sequence (O75469 whole entry): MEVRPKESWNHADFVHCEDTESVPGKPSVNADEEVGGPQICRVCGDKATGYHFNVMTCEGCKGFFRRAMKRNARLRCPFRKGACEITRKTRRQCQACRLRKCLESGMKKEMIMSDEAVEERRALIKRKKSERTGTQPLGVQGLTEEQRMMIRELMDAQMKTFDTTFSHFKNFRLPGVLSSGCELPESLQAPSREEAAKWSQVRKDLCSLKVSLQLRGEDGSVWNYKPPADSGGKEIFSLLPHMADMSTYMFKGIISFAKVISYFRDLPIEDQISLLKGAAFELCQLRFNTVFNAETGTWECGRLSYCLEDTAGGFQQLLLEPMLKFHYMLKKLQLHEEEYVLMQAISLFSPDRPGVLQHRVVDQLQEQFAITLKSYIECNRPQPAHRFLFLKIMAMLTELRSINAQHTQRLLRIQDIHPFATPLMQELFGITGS
# [10] = Plasma concentration in mouse at 30 mg/kg, po; assay type: ADME, organism-based; conditions: in vivo
# In short: (§2)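 Mice dosed orally at 30 mg/kg; plasma, brain and unbound plasma concentrations measured.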
# [11] = Drug uptake in mouse brain at 30 mg/kg, po; assay type: ADME, organism-based; conditions: in vivo, read-out: Drug uptake; in short: as §2
# [12] = Unbound plasma concentration in mouse at 30 mg/kg, po; assay type: ADME, organism-based; conditions: in vivo; in short: as §2
# Mus musculus [13] = assay: Antipsychotic activity in ip dosed ddY mouse assessed as inhibition of PCP-induced hyperlocomotion pretreated followed by PCP addition measured after 60 mins by passive infrared sensor method; assay type: functional
# In short: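 Male ddY mice, 6 weeks old, acclimated 60 min in test cage, dosed i.p., then immediately PCP 2.5 mg/kg s.c.; locomotor activity recorded 60 min by passive infrared sensor system; ED50 reported.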
# Mus musculus [14] = assay: Inhibition of DOI-induced head twitches in ip dosed ddY mouse pretreated for 20 mins followed by DOI addition measured after 8 mins; assay type: functional
# In short: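 Male ddY mice, 6 weeks old, dosed i.p. 20 min before DOI 0.75 mg/kg s.c.; head twitches counted in transparent cylinder from 10 to 18 min after DOI.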
# Homo sapiens = species on record: Homo sapiens; assay: Binding affinity to sodium channel site 2 (unknown origin) at 10 uM relative to control
# [15] = biological target: T3, Androgen receptor (Homo sapiens) (UniProt P10275); assay: Binding affinity to AR (unknown origin) at 10 uM relative to control
# T3 sequence (whole entry): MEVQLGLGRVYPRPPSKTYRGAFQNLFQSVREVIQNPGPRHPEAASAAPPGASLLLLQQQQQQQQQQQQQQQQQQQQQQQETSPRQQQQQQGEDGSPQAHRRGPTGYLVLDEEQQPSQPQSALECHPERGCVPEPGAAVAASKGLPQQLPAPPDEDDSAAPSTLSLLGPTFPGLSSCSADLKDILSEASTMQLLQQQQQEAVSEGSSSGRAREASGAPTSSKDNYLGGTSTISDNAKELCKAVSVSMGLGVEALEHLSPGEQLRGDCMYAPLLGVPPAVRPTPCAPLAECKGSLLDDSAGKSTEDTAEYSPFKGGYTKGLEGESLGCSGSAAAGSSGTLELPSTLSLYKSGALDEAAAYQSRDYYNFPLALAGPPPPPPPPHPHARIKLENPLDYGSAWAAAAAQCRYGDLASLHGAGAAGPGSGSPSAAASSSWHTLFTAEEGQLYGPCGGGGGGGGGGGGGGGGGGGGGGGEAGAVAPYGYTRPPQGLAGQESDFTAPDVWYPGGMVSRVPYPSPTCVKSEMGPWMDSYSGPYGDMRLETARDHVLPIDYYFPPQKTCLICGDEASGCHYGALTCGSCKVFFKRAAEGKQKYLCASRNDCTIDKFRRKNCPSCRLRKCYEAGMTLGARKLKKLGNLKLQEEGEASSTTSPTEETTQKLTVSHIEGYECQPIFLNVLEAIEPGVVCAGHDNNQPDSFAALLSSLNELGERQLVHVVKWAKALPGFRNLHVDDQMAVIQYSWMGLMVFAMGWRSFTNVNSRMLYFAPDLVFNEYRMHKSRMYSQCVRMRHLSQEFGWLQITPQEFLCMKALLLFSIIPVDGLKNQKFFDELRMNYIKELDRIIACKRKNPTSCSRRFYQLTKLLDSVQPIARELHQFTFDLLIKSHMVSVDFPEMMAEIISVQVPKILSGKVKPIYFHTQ
Structure (SMILES),pEC50 [1],Intrinsic clearance [2],Intrinsic clearance [3],Intrinsic clearance [4],logD [5],solubility kinetic [6],fraction unbound [7],fraction unbound [8],pIC50 (Cytochrome P450 1A2),pIC50 (Cytochrome P450 2D6),pIC50 (Cytochrome P450 2C9),pIC50 (Cytochrome P450 3A4),MEC [9],concentration [10],concentration [11],Cp(f) [12],ED50 (Mus musculus [13]),ED50 (Mus musculus [14]),Activity (Homo sapiens),Activity [15]
FC(F)(F)c1cccc2c1nnn2CC1CC1,6.83,0.3 mL/min/g,0.3 mL/min/g,1.4 mL/min/g,3.08,409 µg/mL,0.145,0.1,< 5.00,< 5.00,< 5.00,< 5.00,7 µM,12.1 µM,13.1 µM,1.75 µM,57.6 mg/kg,29.7 mg/kg,–,–
Fc1cc(Cl)ccc1-c1ccc(Cn2nnc3c(Br)cccc32)cn1,8.22,0.1 mL/min/g,0.4 mL/min/g,3.8 mL/min/g,–,–,–,–,–,–,–,–,–,20 µM,7.1 µM,0.081 µM,47 mg/kg,–,–,–
Fc1cc(C(F)(F)F)ccc1-c1ccc(Cn2nnc3ccccc32)cc1,7.54,0.1 mL/min/g,0.4 mL/min/g,1.2 mL/min/g,–,–,–,–,–,–,–,–,–,–,–,–,–,–,–,–
Fc1cc(Cl)ccc1-c1ccc(Cn2nnc3ccccc32)cc1,7.55,0.4 mL/min/g,1.3 mL/min/g,1.1 mL/min/g,–,–,–,–,–,–,–,–,–,–,–,–,–,–,–,–
Fc1ccc(-c2ccc(Cn3nnc4ccccc43)cc2)c(F)c1,7.15,0.9 mL/min/g,6.4 mL/min/g,2.3 mL/min/g,–,–,–,–,–,–,–,–,–,–,–,–,–,–,–,–
Fc1cc(Cl)ccc1-c1ccc(Cn2nnc3ccccc32)cn1,7.30,0.01 mL/min/g,0.8 mL/min/g,3.4 mL/min/g,5.48,3 µg/mL,0.008,0.006,< 5.00,< 5.00,5.18,< 5.00,7.7 µM,2 µM,1.4 µM,0.015 µM,> 100 mg/kg,–,50%,77%
